Molecules are shown by their SMILES.

The subject of assay [1] is AGS cells. Description: MTT cell proliferation assay, AGS. The settings on record: Homo sapiens, 72 h, read-out: IC50 on AGS cells. Type of assay: cell-based. In short, it runs like this:
(§1)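 Cells seeded overnight in 96-well plates, then exposed to a range of test compound concentrations for 72 h. MTT added for 2 h, medium removed, formazan dissolved in DMSO, and OD570 read. Viability normalized to untreated cells from the same experiment. IC50 calculated from concentration–response data. MTT run in triplicate; means ± SEM of three experiments.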
On the technique in general: Tetrazolium dyes change colour on reduction, which living cells bring about.

The subject of assay [2] is MKN45 cells. Nature of the assay: MTT cell proliferation assay, MKN45. The settings on record: Homo sapiens, MKN-45, 72 h, read-out: IC50 on MKN45 cells. Format: cell-based. In short, it runs like this: as §1

Regarding `COc1ccc(CCCOC(Cn2ccnc2)c2ccc(OC)cc2)cc1` (centres unmarked) [SKF96365], the figures for the IC50 in assay [1] and in assay [2] were 27.8 ± 1.1 µM and 13.7 ± 0.8 µM, respectively.

Source of the values: paper PMC6345172 (Cancer letters, 2018).
